Screening results as filed in PubChem BioAssay.
Sampled rows, rich in hits. Any-hit rate of the full collection: about 2.3%.
COUP-TFII inh: NR2F2 transcriptional activity inhibitors, primary screen, cell-based, luciferase reporter, HEK293T, luminescence; COUP transcription factor 2 (Homo sapiens), P24468; HEK293T NGFI-A luciferase reporter; inhibition, % at 8.6 µM; hit rate 0.7% among 370,000; AID 686940, 2013;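 active means inhibition above a per-plate cutoff, mean inhibition of test wells between control levels plus 3 SD, cut at about 38% in these data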;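 further: cells cotransfected with COUP-TFII expression vector driving the NGFI-A reporter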
Target sequence (P24468 whole entry, looked up): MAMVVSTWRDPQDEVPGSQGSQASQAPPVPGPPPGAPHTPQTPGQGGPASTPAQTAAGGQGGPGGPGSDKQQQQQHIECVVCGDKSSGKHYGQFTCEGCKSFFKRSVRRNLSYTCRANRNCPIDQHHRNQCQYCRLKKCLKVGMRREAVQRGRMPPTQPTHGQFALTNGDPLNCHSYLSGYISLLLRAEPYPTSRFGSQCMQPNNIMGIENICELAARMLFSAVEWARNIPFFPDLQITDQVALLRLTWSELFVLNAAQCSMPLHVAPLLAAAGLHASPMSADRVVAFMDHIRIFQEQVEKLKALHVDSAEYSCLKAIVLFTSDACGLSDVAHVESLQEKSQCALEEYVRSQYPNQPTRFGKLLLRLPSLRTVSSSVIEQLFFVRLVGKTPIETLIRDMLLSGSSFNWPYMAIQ
NR2E3 ag-1: NR2E3 agonists in two-hybrid cells, primary screen, cell-based, luminescence, CHO-S, Gal4-NCOR/VP16-NR2E3; luciferase; Photoreceptor-specific nuclear receptor (Homo sapiens), Q9Y5X4; inhibition of corepressor binding, % at 3.98 µM; AID 602229, 2012; hit rate 0.35% among 360,000;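 active means inhibition above the mean of all tested compounds plus 3 SD, cut at about 70% in these data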;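 further: higher means lower luciferase signal from less NR2E3 corepressor binding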
GalR3 antag: GalR3 antagonists in HEK293 cells, primary screen, cell-based, fluorescence readout; Galanin receptor type 3 (Homo sapiens), O60755; HEK293 GalR3-CNG cAMP membrane potential fluorescence; galR3 body fused to GalR1 C-terminus; inhibition, % at 3 µM; hit rate 0.44% among 360,000; AID 651719, 2012;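 active means inhibition above the screen-wide average plus 3 SD, cut at about 13% in these data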;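 further: forskolin and galanin both at EC90 stimulate the cells; cAMP rise reported by CNG channel membrane potential dye signal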
Target sequence (O60755 1-299 limits assumed): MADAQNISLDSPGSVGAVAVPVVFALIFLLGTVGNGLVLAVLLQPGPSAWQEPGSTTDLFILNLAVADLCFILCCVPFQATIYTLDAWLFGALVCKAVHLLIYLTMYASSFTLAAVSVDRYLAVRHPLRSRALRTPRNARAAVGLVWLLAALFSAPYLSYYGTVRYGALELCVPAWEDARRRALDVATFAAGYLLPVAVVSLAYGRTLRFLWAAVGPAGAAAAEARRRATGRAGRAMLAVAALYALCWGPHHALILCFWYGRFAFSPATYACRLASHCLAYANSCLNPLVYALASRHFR
NR2E3 ag-2: inhibitors of NR2E3-RetCOR corepressor binding, primary screen, NR2E3 agonist project, biochemical, TR-FRET, GST-NR2E3, biotin-RetCOR. AID 2300, 2010. Photoreceptor-specific nuclear receptor (Homo sapiens), Q9Y5X4. inhibition of corepressor binding, % at 4.78 µM. 1536-well. hit rate 0.12% among 320,000;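 active means percent inhibition above the cutoff of mean plus 3 SD of all tested compounds, set per screening campaign, cut at about 20% in these data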
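Material: NR2E3–RetCOR corepressor complex / Incubation: Compound–protein incubation for 5 h at 4 °C / Dosing: compound at 4.8 µM, single dose / Detection: time-resolved FRET / Benchmarks: high control biotin, low control 0.6% DMSO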
CHT inh: inhibitors of human choline transporter CHT; High affinity choline transporter 1 (Homo sapiens), Q9GZV3; CHT-expressing cells, membrane potential dye, choline response; stronger effect = lower value; B-score at 10 µM; hit rate 0.86% among 310,000; AID 488975, 2010;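 active means B-score over 3 SD under the library average, and starting fluorescence ratio not unusually high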;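 further: choline stimulus applied at its EC90 after an EC20 pre-addition; B-score computed on integrated fluorescence ratio after choline addition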
CHT allo act: CHT positive allosteric modulators, primary screen, cell-based, membrane potential dye, choline EC20 | High affinity choline transporter 1 (Homo sapiens), Q9GZV3 | CHT-expressing cells; stronger effect = higher value; LV-AA mutant CHT in HEK293 cells | B-score at 10 µM | hit rate 0.49% among 310,000 | AID 488977, 2010;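 active means initial fluorescence not abnormally high and integrated response B-score, plate-corrected, over 3 SD above library mean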
CHT act confirm: CHT activators, confirmation, cell-based, membrane potential dye, duplicate | activation, % at 10 µM | AID 504833, 2011 | shares compounds with CHT allo act | hit rate 91% among 2,500 | CHT-expressing cells, membrane potential dye fluorescence (FDSS); % of choline EC20–EC90 response window; HEK293 expressing CHT LV-AA mutant; choline added at its EC20;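 active means primary screen active, with duplicate mean activation above negative control mean plus 3 SD, cut at about 11% in these data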
HEK293 MP dye: membrane potential response in parental HEK293 cells, counter-screen for CHT activator project, cell-based, membrane potential dye | shares compounds with CHT allo act | membrane potential dye fluorescence (FDSS); measured after EC20 choline addition | ratio readout change at 10 µM, hits read low | hit rate 62% among 2,500 | AID 623908, 2012;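 active means duplicate-averaged ratio beyond 3 SD from buffer wells, up or down, though filed actives are nearly all decreases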
Hits are given with their value; . = inactive; / = no result shown.

SMILES | COUP-TFII inh | NR2E3 ag-1 | GalR3 antag | NR2E3 ag-2 | CHT inh | CHT allo act | CHT act confirm | HEK293 MP dye
COCCCNc1cc(C)nc2ccccc12 | . | . | . | . | . | . | 56 | -68
Cc1cc(OC(C)C(=O)NCCN2CCOCC2)c2c(C)cc(=O)oc2c1 (stereo not given) | . | . | . | . | . | . | / | /
COc1ccccc1C(=O)n1ccc2ccc(-c3ccc4ccn(Cc5ccc(C#N)cc5)c4c3)cc21 | . | / | / | / | / | / | / | /
CC1Cc2cc(S(=O)(=O)N3CCN(c4ccccc4F)CC3)ccc2N1C(=O)C1CC1 (stereo not given) | . | . | . | . | . | 7.5 | 20 | .
O=C(C1CCCN(S(=O)(=O)c2ccc([N+](=O)[O-])cc2)C1)N1CCN(Cc2ccccc2)CC1 (stereo not given) | . | / | / | / | / | / | / | /
Cc1ccc(S(=O)(=O)N2CCCC(C(=O)NCc3ccco3)C2)cc1 (stereo not given) | . | / | / | / | / | / | / | /
COCCNC(=O)c1csc2c1CCCC2 | . | . | . | . | . | . | / | /
COc1ccc(/C=C2\SC(=S)N(CCC(=O)Nc3ccc(C(=O)O)cc3)C2=O)cc1 | . | . | . | . | . | . | / | /
N=c1c2c3c(sc2ncn1Cc1ccccc1)CCCC3 | . | . | . | . | . | . | / | /
CN[C@H]1C[C@H]2c3[nH]c4cccc(-c5ccccc5)c4c3CCN2C[C@H]1[C@H](C)O | . | / | / | / | / | / | / | /
Cc1ccc(OCc2nnc(SCC(=O)Nc3ccccc3-c3ccccc3)n2Cc2ccco2)cc1 | . | / | / | / | / | / | / | /
CCOC(=O)c1cccc(NC(=O)CN(C)S(=O)(=O)c2ccc(Cl)s2)c1 | . | / | / | / | / | / | / | /
COc1cccc(N2CCN(S(=O)(=O)c3ccc4c(c3)CC(C)N4C(=O)C3CC3)CC2)c1 (stereo not given) | . | . | . | . | . | . | / | /
CCc1cc(=O)oc2cc(C)cc(OC(C)C(=O)NCCCN3CCOCC3)c12 (stereo not given) | . | . | . | . | . | . | 43.4 | -32.9
CC(=O)N1CCN(S(=O)(=O)c2ccc3c(c2)oc(=O)n3C)CC1 | . | / | / | / | / | / | / | /
COc1cc(O)c([C@@H](CC(=O)N2CC(C)CC(C)C2)c2ccc3c(c2)OCO3)c(OC)c1 (stereo not given in full) | . | / | / | / | / | / | / | /
Cc1ccn2c(Nc3ccc4c(c3)OCO4)c(-c3ccccn3)nc2c1 | . | . | . | . | . | 6.3 | 50.8 | .
Cc1cc(OC(C)C(=O)NCCCN2CCOCC2)c2c(C)c(C)c(=O)oc2c1 (stereo not given) | . | . | . | . | . | 6.37 | 62.4 | -48
COc1ccc(-n2c(SCC(=O)N(CC(C)C)CC(C)C)nnc2-c2ccncc2)cc1 | . | / | / | / | / | / | / | /
Cc1ccc(C(=O)c2ccccc2C(=O)O)cc1C | . | . | . | . | . | . | / | /
O=[N+]([O-])c1ccc(N/N=C/C=C/c2ccco2)cc1 | . | . | . | . | . | 8.1 | 12.3 | .
COc1ccc(N2CCN(CCCNC(=O)Cn3c(=O)c4cccn4c4c(C)ccnc43)CC2)cc1 | . | / | / | / | / | / | / | /
COc1ccc(OC)c(C(c2nnnn2C2CCCC2)N2CCN(c3ccccc3F)CC2)c1 (stereo not given) | . | . | . | . | . | . | 35 | .
CCOC(=O)C1CCN(c2nc(C)nc3c2oc2ccccc23)CC1 | . | . | . | . | . | 8 | . | .
CCn1c(Cc2ccccc2)nnc1SCc1ccc([N+](=O)[O-])cc1 | . | . | . | . | . | . | / | /
SMILES | COUP-TFII inh | NR2E3 ag-1 | GalR3 antag | NR2E3 ag-2 | CHT inh | CHT allo act | CHT act confirm | HEK293 MP dye
COc1ccc(Cl)cc1C(=O)N1CCC2(CC1)CC(=O)c1ccccc1O2 | . | . | . | . | . | 9.6 | . | .
COc1ccc2c(c1)sc(N)[n+]2Cc1cc(C)cc2cccnc12 | . | . | . | . | . | 9.6 | 54 | -38
COC(=O)c1ccccc1NC(=O)CN1CCN(C23CC4CC(CC(C4)C2)C3)CC1 | . | . | . | . | . | 6.87 | 30.3 | .
O=C(COC(=O)c1c2c(nc3ccccc13)CCCCC2)NCc1ccc2c(c1)OCO2 | . | . | . | . | . | 8.7 | 36 | .
O=C(Nc1ccc(CN2CCOCC2)cc1)c1ccc(Br)cc1 | . | . | . | . | . | . | / | /
CCN1CCN(C(=S)Nc2ccc3nc(N4CCN(C)CC4)cc(C)c3c2)CC1 | . | . | . | . | . | 6.9 | 41 | -34
CCNC(=O)NC(=O)C(C)OC(=O)c1oc2ccc(OC)cc2c1C (stereo not given) | . | . | . | . | . | . | / | /
CN(C)c1ccc2c3c(ccc(N(C)C)c13)COC2 | . | . | . | . | . | 15 | 24 | -31
N#CC1=C(Nc2ccccc2)SC=C(c2ccc(Cl)c(Cl)c2)N=C1N1CCOCC1 | . | . | . | . | . | . | 40.4 | .
CN(C)c1nc(N)c(C(=O)N=C(N)N)nc1Cl | . | . | / | . | . | 8.7 | 56 | -39
CC(C)N1CCc2c(sc(N)c2C#N)C1 | . | . | . | . | . | 6.4 | 43 | -36
Cn1ccc2ccc(-c3ccc4c(c3)[C@]3(CCC[C@@H](OCc5ccccc5)[C@@H]3NC(=O)CCc3ccccc3)C(=O)N4Cc3ccccc3)cc21 | . | / | / | / | / | / | / | /
Cn1c(=S)c2[nH]c(SCCN3CCCC3)nc2n(C)c1=O | . | . | . | . | . | . | / | /
C[n+]1cccc2ccc3c(c21)OC(N)=C(C#N)C3c1ccccc1 (stereo not given) | . | . | . | . | . | 10 | 72 | -80
Cc1cccc(NC(=O)N2CCc3ccccc3C2)c1C | . | . | . | / | . | . | / | /
CCCc1cc(=O)oc2c(C)c(OCC(=O)NCCCn3ccnc3)ccc12 | . | . | . | . | . | . | 43.7 | -44.3
Cc1ccc(S(=O)(=O)NCCCN2CCOCC2)cc1C | . | . | . | . | . | . | / | /
COc1cc(-n2c(C)nc3cc(C(=O)N4CC(C)CC(C)C4)ccc32)cc(OC)c1OC (stereo not given) | . | / | / | / | / | / | / | /
